Screening results as filed in PubChem BioAssay.
Only some compounds are listed: those with a hit (about 2.4% of all), similar ones and a draw of the others.
Cardio protect: myocardial damage modulation in H9c2 cells; H9c2 cardiomyocytes, H2O2 injury protection, ATPLite, 2 h; protection from H2O2 cell death, % at 20 µM; 360,000 tested, 0.63% active; AID 588492;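 active means compounds giving at least 50% protection of heart cells from peroxide-induced death in the single-dose screen, raw or plate-pattern-corrected value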;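 further: 0% = DMSO wells with peroxide and 100% = DMSO wells without peroxide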
GASC-1 inh: blocks human GASC-1 demethylase activity; 330,000 tested, 0.069% active; inhibition, % at 2.35 µM; GST-JMJD2C(1-420) H3K9me3 demethylation, DELFIA europium;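 active means more than half of a compound's replicate wells show inhibition beyond 50%, single wells judged on their own value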;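 further: signal counts dimethyl H3K9 product captured on neutravidin plate; 0% = median of DMSO wells and 100% = 0.3 times that DMSO median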
Target sequence (Q9H3R0 1-420 limits assumed): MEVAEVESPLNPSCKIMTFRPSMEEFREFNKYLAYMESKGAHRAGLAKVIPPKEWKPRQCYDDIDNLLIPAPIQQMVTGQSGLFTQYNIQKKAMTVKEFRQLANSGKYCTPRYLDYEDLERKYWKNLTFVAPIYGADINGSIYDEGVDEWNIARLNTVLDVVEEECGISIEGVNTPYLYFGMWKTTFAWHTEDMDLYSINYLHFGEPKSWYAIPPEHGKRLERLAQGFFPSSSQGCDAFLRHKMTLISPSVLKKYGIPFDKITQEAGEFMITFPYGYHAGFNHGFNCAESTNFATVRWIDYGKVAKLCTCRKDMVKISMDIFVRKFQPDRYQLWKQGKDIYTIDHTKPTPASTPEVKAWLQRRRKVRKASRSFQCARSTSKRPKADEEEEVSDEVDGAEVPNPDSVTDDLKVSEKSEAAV
PP5 inh: blocks human protein phosphatase 5 activity. inhibition, % at 6.7 µM. 320,000 tested, 0.18% active. purified PP5c, OMFP substrate fluorescence;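 active means inhibition above the campaign's mean inhibition across all tested compounds plus 3 SD, cut at about 9.5% in these data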;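 further: 0% = DMSO only and 100% = 100 µM cantharidin control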
CTSL1 counter: counter-screen for PFM18AAP inhibitors: inhibitors of F. hepatica cathepsin L1 | 300,000 tested, 0.49% active | inhibition, % at 5.96 µM | recombinant F. hepatica cathepsin L1, Z-Leu-Arg-MCA fluorescence;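 active means inhibition above the mean of all tested compounds plus 3 SD, set per screening campaign, cut at about 17% in these data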;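 further: 0% = plate median of test compound wells and 100% = 1 µM Z-Phe-Ala-diazomethylketone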
T cruzi inh: blocks replication of Trypanosoma cruzi; inhibition, % (no concentration beside the values); T. cruzi beta-gal in NIH3T3, luminescence, 90 h; AID 1885; 300,000 tested, 1.4% active;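 active means mean inhibition across valid replicates above about 55%, limit read from the data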;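 further: signal also drops with host cell toxicity which is not excluded here; 0% = plate median of DMSO wells and 100% = zero luminescence signal; higher percent means less beta-gal luminescence so fewer parasites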
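assay system = mouse NIH/3T3 fibroblasts infected with β-gal-expressing T. cruzi Tulahuen C4 | input = 5,000 NIH/3T3 host cells per well | buffer or medium = DMEM plus 2% FBS | timing = 3 h host attachment, then at least 90 h co-culture | measured by = GalScreen luminescence, 60 min | evaluation = luminescence reflecting intracellular parasite burden, expressed as percent inhibition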
p-CIP stab down: lowers stability of the mouse p/CIP coactivator protein | F442A p/CIP-EGFP cells, EGFP fluorescence, 16 h | 290,000 tested, 0.01% active | decrease of EGFP signal, % at 10 µM | Q05BA5;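 active means EGFP signal decrease of at least 30% at 10 µM or well 3 SD below plate mean, unless failing retest; inactive means the rest, including hits failing retest or dose response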
* hit, by the source's call.

How did Cc1cc(C)n2nc(C(=O)N/N=C/c3c4ccccc4cc4ccccc34)nc2n1 do in these assays?
Cardio protect: 64*; GASC-1 inh: 11; PP5 inh: -1; CTSL1 counter: 1; T cruzi inh: 0; p-CIP stab down: -7

Results for COc1cc2nc(NCC3CCCO3)n3nc(-c4cccnc4)nc3c2cc1OC (configuration not stated) ?
Cardio protect: 91*; GASC-1 inh: -5; PP5 inh: 3; CTSL1 counter: -3; T cruzi inh: 13; p-CIP stab down: -2

How did Oc1ccc2ccccc2c1/C=N/Nc1nnc(-c2ncc[nH]2)c2ccccc12 do in these assays?
Cardio protect: -4; GASC-1 inh: 4; PP5 inh: 1; CTSL1 counter: 8; T cruzi inh: 58*; p-CIP stab down: 2

What do the screens show for `COc1ccc(Cl)cc1C(=O)OCC(=O)N(C)CC(=O)Nc1ccc(F)cc1`?
Cardio protect: -2; GASC-1 inh: 7; PP5 inh: -1; CTSL1 counter: 0; T cruzi inh: -2

How did CCC(=O)N1CCN(c2ccc(NC(=O)c3ccc([N+](=O)[O-])o3)cc2Cl)CC1 do in these assays?
Cardio protect: -22; GASC-1 inh: 1; T cruzi inh: 29; p-CIP stab down: -1

Results for O=C(Nc1nnc(-c2cccs2)o1)c1cccc(F)c1 ?
Cardio protect: 14; GASC-1 inh: -14; PP5 inh: 2; CTSL1 counter: 0; T cruzi inh: 26

Results for CN1c2ccccc2SC2C(c3ccccc3)=NOC21 (configuration not stated) ?
Cardio protect: -2

Results for COC(=O)c1cccc2nc3c(C(C)O)cccc3nc12 (configuration not stated) ?
Cardio protect: 5; GASC-1 inh: 28; PP5 inh: 8; CTSL1 counter: 87*; T cruzi inh: -5; p-CIP stab down: 2

What do the screens show for `CCN(CC)S(=O)(=O)c1ccc(/C=C/C(=O)OCC(=O)NNC(=O)c2ccc(OC)cc2)cc1`?
Cardio protect: 1; GASC-1 inh: 24; PP5 inh: 1

What do the screens show for `O=C(N/N=C1\C/C(=N\NC(=O)c2ccncc2)c2ccccc21)c1ccncc1`?
Cardio protect: -16; GASC-1 inh: -41; PP5 inh: 5; CTSL1 counter: 42*; T cruzi inh: 21; p-CIP stab down: -3

How did CCOC(=O)C1(CCOc2ccccc2)CCN(Cc2ccc3nonc3c2)CC1 do in these assays?
Cardio protect: -20; GASC-1 inh: 3; PP5 inh: -1; CTSL1 counter: 3; T cruzi inh: 67*; p-CIP stab down: -9

What do the screens show for `CC(C)C(C(=O)C=[N+]=[N-])N1C(=O)c2ccccc2C1=O` (configuration not stated)?
Cardio protect: 10; GASC-1 inh: -2; PP5 inh: 2; CTSL1 counter: 21*; T cruzi inh: -8; p-CIP stab down: -6

How did N#CC(C(=O)OC1CCCCC1)c1nc2ccccc2nc1N1CCCCC1 (configuration not stated) do in these assays?
GASC-1 inh: 119; T cruzi inh: 67*; p-CIP stab down: 3

How did O=c1cc(CN2CCN(Cc3ccccc3)CC2)c2cc(Cl)ccc2o1 do in these assays?
Cardio protect: 8; GASC-1 inh: 28; T cruzi inh: 43; p-CIP stab down: 1

What do the screens show for `CC(=O)NC(c1ccco1)c1cc(Cl)c2cccnc2c1O` (configuration not stated)?
Cardio protect: 30

What do the screens show for `CC(=O)c1c(C)[nH]c(C(=O)OCc2nc3ccsc3c(=O)[nH]2)c1C`?
Cardio protect: 24; GASC-1 inh: 1; PP5 inh: 0; CTSL1 counter: 1; T cruzi inh: 0

How did CC(C)(C)N1C(=O)[C@H]2[C@@H](c3ccc(Br)cc3)N3C(=O)N(c4cccc(Br)c4)C(=O)[C@@]3(Cc3ccccc3)[C@H]2C1=O do in these assays?
Cardio protect: 6; GASC-1 inh: -18; PP5 inh: 0; CTSL1 counter: -1; T cruzi inh: 58*; p-CIP stab down: -12

What do the screens show for `Nc1cccc2c1C(=O)N(CCOc1ccccc1F)C2=O`?
Cardio protect: 6; GASC-1 inh: 7; PP5 inh: 4; CTSL1 counter: 0; T cruzi inh: -3; p-CIP stab down: -10

How did Cc1ccc2c(C)nc(Nc3nc(CSc4nc5ccccc5[nH]4)cc(=O)[nH]3)nc2c1 do in these assays?
Cardio protect: 69*; GASC-1 inh: 0; PP5 inh: 0; CTSL1 counter: 2; T cruzi inh: 28; p-CIP stab down: -17

How did COc1ccc(Cl)cc1S(=O)(=O)Nc1ccc2c(c1)n(C)c(=O)n2C do in these assays?
Cardio protect: -8; GASC-1 inh: 2; PP5 inh: 3; CTSL1 counter: -2; p-CIP stab down: -7

How did CCOC(=O)c1c(-c2ccccc2)c2cc(OC)ccc2n1CCCN(C)C do in these assays?
Cardio protect: 6; GASC-1 inh: 3; PP5 inh: 3; CTSL1 counter: 0; T cruzi inh: 59*; p-CIP stab down: 3

What do the screens show for `Cn1c(=O)[nH]c(=O)c2c1nc(N(CCO)Cc1ccccc1)n2CCCc1ccccc1`?
Cardio protect: 52*; GASC-1 inh: 14; PP5 inh: 0; CTSL1 counter: 2; T cruzi inh: -4; p-CIP stab down: -3

Results for CC1Oc2cc3oc4c(O)c5c(cc4c(=O)c3c(O)c2C1(C)C)C=CC(C)(C)O5 (configuration not stated) ?
GASC-1 inh: -4; PP5 inh: 4; CTSL1 counter: -2; T cruzi inh: 9

How did CC(=O)C[C@@H](O)CC(=O)[C@@H]1OC(=O)CCCCCc2ccccc21 do in these assays?
Cardio protect: -8

How did CCOc1ccc(CCn2c(-c3ccco3)nc3ccccc3c2=O)cc1OCC do in these assays?
Cardio protect: 104*; GASC-1 inh: 5; PP5 inh: -1; CTSL1 counter: 4; T cruzi inh: 15; p-CIP stab down: -13

What do the screens show for `Cc1[nH]n(-c2ccccc2)c(=O)c1N=Nc1cccc(Cl)c1`?
Cardio protect: 3; GASC-1 inh: 7; PP5 inh: -6; CTSL1 counter: -4; T cruzi inh: -4; p-CIP stab down: 3

How did COc1cccc(N=Cc2nc(-c3ccccc3)oc2OC(C)=O)c1 do in these assays?
Cardio protect: 9; GASC-1 inh: 14; PP5 inh: -6; CTSL1 counter: 28*; T cruzi inh: -7; p-CIP stab down: 1

Results for Nc1nc(-c2ccc(Cl)cc2)c(N=Nc2ccc(S(=O)(=O)N3CCOCC3)cc2)s1 ?
Cardio protect: 14; GASC-1 inh: -1; PP5 inh: 0; CTSL1 counter: -8; T cruzi inh: 59*; p-CIP stab down: 7

What do the screens show for `CCCCN1C(=S)SC(C)(C)C1/[N+]([O-])=C/c1ccc(S(=O)(=O)NC)cc1` (configuration not stated)?
Cardio protect: 4; GASC-1 inh: 5; PP5 inh: 2; CTSL1 counter: 1; T cruzi inh: 0; p-CIP stab down: 12

What do the screens show for `Oc1ccc2ccccc2c1C=Nc1ccccc1Br`?
Cardio protect: 19; GASC-1 inh: 2; PP5 inh: 3; CTSL1 counter: -1; T cruzi inh: -1; p-CIP stab down: 6

What do the screens show for `O=C(Cc1ccccc1)NC(C(=O)O)C(O)c1ccc([N+](=O)[O-])cc1` (configuration not stated)?
Cardio protect: 3; GASC-1 inh: 2; PP5 inh: 1; CTSL1 counter: 3; T cruzi inh: -3; p-CIP stab down: -5

What do the screens show for `COc1cc2c(C(=O)NCc3ccccn3)cn(CC(C)C)c(=O)c2cc1OC`?
Cardio protect: 54*; GASC-1 inh: -20; PP5 inh: 1; CTSL1 counter: -5; T cruzi inh: 11; p-CIP stab down: -12

Results for N/C(=N\OS(=O)(=O)c1ccc(Cl)cc1)c1ccncc1 ?
Cardio protect: -10; GASC-1 inh: -2; PP5 inh: -1; CTSL1 counter: 24*; T cruzi inh: -8; p-CIP stab down: 9

How did COCCCNCCCOc1ccc(C(C)(C)c2ccccc2)cc1 do in these assays?
Cardio protect: 2; GASC-1 inh: -2; PP5 inh: 0; CTSL1 counter: 0; T cruzi inh: 58*; p-CIP stab down: -14

What do the screens show for `COC(CN(C(=O)CCl)C(C(=O)NC1CCCCC1)c1ccc(Cl)cc1)OC` (configuration not stated)?
Cardio protect: -5; GASC-1 inh: 3; PP5 inh: 1; CTSL1 counter: 82*; T cruzi inh: -13; p-CIP stab down: 1
